# Bioassay records deposited in PubChem BioAssay by Broad Institute.
# The full list was thinned out, with hits kept by preference.
# E-selectin induc: E-selectin induction on HUVECs; HUVEC E-selectin immunofluorescence imaging; normalized: neutral wells 0, TNF-alpha wells 100; activation, % at 7.58 µM; actives 0.37% (n = 260,000); AID 686992;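 active = mean E-selectin-positive cell signal at least 10% of the positive control, reached in at least 60% of replicates, without over 20% cell loss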
# Target sequence (P16581 whole entry, looked up): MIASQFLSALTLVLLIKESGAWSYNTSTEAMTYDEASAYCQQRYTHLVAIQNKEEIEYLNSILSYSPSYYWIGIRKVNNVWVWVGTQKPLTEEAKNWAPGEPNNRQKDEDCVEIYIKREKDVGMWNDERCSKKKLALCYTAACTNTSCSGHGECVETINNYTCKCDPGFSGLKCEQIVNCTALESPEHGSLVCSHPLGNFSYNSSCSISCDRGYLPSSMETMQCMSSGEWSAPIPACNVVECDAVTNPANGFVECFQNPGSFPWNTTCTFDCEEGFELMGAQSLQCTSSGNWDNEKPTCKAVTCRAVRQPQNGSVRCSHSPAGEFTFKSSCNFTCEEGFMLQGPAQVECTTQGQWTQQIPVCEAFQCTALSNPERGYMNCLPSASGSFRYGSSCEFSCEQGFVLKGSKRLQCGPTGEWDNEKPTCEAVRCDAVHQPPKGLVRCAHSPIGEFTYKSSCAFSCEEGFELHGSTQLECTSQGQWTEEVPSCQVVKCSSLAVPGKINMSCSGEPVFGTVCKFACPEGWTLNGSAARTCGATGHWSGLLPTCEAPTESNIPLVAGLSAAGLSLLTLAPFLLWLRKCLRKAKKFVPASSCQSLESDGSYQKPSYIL
#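 Test system: HUVEC | Signal: Immunofluorescence imaging | Read-out: Percent E-selectin-positive cells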
# * hit, by the source's call.
SMILES,E-selectin induc
CO[C@H]1CN(C)C(=O)c2cc(NC(=O)NC3CCCCC3)ccc2OC[C@@H](C)NC[C@@H]1C,0
Cc1c(C(=O)O)cccc1-n1c(C)cc(/C=C(/C#N)C(=O)NCc2ccccc2)c1C,83*
CCN(C(=O)C(C)OC(=O)C1C(C(=O)OC)=C(C)NC(C)=C1C(=O)OC)c1ccccc1 (configuration not stated),0
C[C@@H]1CN([C@@H](C)CO)C(=O)c2cc(NS(=O)(=O)c3cccs3)ccc2O[C@@H]1CN(C)S(=O)(=O)c1cccs1,0
C[C@H](CO)N1C[C@H](C)[C@@H](CN(C)Cc2ccc(C(=O)O)cc2)Oc2ccc(NC(=O)Nc3ccc(F)cc3)cc2CC1=O,38*
CCOC(=O)c1cnc2c(c(C3CC3)nn2C)c1N1CCOCC1,29*
O=C([C@H]1[C@H](CO)[C@H]2Cn3c(cccc3=O)[C@H]2N1Cc1ccccn1)N1CCC(Cc2ccccc2)CC1,0
COCC(=O)N(C)C[C@@H]1Oc2cc(C3=CCCCC3)ccc2S(=O)(=O)N([C@H](C)CO)C[C@@H]1C,0
COc1ccc(-c2nc(N)nc(C)c2-c2ccc(Cl)cc2)c(O)c1,59*
O=C(c1cc2c(c(-c3cccc(Br)c3)n1)[C@H](CCO)NC2)N1CCCCC1,16
Cn1cnc(S(=O)(=O)N2CC[C@@H]3[C@H]2c2cc(-c4ccccc4F)ccc2N[C@@H]3CO)c1,0
C[n+]1c(-c2ccccc2)cc2c(=Cc3ccc([N+](=O)[O-])cc3)c3ccccc3n21,122*
COC(=O)C1=C(C)NC(C)=C(C(=O)OC)C1C(=O)OC(C)C(=O)c1ccccc1 (configuration not stated),77*
COc1ccc2[nH]c3c(c2c1)CCN1C(=O)C(CC(=O)NCc2ccco2)C[C@H](C(=O)N2CCCCC2)[C@@]31C (some centres not stated),0
C[C@@H]1CN([C@@H](C)CO)C(=O)Cc2cc(NC(=O)Nc3ccc(F)cc3)ccc2O[C@@H]1CN(C)S(=O)(=O)c1cn(C)cn1,73*
N#C[C@H]1[C@@H](c2ccc(C#Cc3ccccc3F)cc2)[C@@H](CO)N1C(=O)C1CCOCC1,0
CS(=O)(=O)Nc1ccc(-c2nnc3n2CCCCC3)cc1,0
COc1ccc(CCNS(=O)(=O)c2ccc3c(c2)NC(=O)CS3)cc1OC,114*
CC(O)CN1CC(O)=C(c2nc3ccccc3s2)C1=N (configuration not stated),9
C[C@H](CO)N1C[C@H](C)[C@H](CN(C)C(=O)CN(C)C)Oc2cc(C3=CCCC3)ccc2S1(=O)=O,0
C[C@H]1CN([C@@H](C)CO)C(=O)Cc2cc(NC(=O)Nc3ccc(F)cc3)ccc2O[C@H]1CN(C)S(=O)(=O)c1ccc(Cl)cc1,-14
CC=Cc1ccc2n(c1=O)C[C@@H]1[C@@H](CO)[C@H](C(=O)NCC3CC3)N(C(C)=O)[C@H]21 (mixture of isomers),0
C[C@@H]1CN([C@H](C)CO)C(=O)c2cc(NS(=O)(=O)c3ccc(F)cc3)ccc2O[C@@H](C)CCCCO[C@@H]1CN(C)S(C)(=O)=O,44*
COc1ccc(C(=O)NC(=S)Nc2ccc(CN3CCCCC3)cc2)cc1Cl,0
Cc1noc(C)c1NC(=O)Nc1cccc2c1O[C@@H](CN(C)Cc1ccc(C(F)(F)F)cc1)[C@H](C)CN([C@@H](C)CO)C2=O,252*
SMILES,E-selectin induc
C[C@@H]1CN([C@@H](C)CO)C(=O)c2cccc(NC(=O)C3CCOCC3)c2O[C@@H]1CN(C)S(=O)(=O)c1cn(C)cn1,0
COc1cccc(CN(C)C[C@H]2OCc3ccccc3-c3c(n(C)c4ccccc34)C(=O)N([C@H](C)CO)C[C@H]2C)c1,-1
Cc1noc(C)c1NC(=O)Nc1ccc2c(c1)CC(=O)N([C@H](C)CO)C[C@@H](C)[C@@H](CN(C)Cc1ccc(Oc3ccccc3)cc1)O2,-5
O=C(C[C@@H]1C=C[C@H](NC(=O)Nc2ccccc2)[C@H](CO)O1)NCc1cccc(F)c1,-1
CC(C)NC(=O)Nc1ccc2c(c1)CC(=O)N([C@@H](C)CO)C[C@H](C)[C@@H](CN(C)Cc1ccc(C(=O)O)cc1)O2,37*
Cc1noc(C)c1S(=O)(=O)Nc1ccc2c(c1)CC(=O)N([C@H](C)CO)C[C@H](C)[C@H](CN(C)C(=O)Nc1ccccc1)O2,0
C[C@@H]1CN([C@@H](C)CO)C(=O)c2cc(C#C[C@@H](C)O)cnc2O[C@@H]1CN(C)Cc1ccc(-c2ccccc2)cc1,-1
CC(C)COC(=O)N(C)C[C@H]1OCc2ccccc2-c2c(n(C)c3ccccc23)C(=O)N([C@@H](C)CO)C[C@H]1C,0
Cc1ccc(NC(=O)c2ccc3c(=O)n4c(nc3c2)CCCCC4)nc1,0
CC(C)NC(=O)Nc1ccc2c(c1)CC(=O)N([C@@H](C)CO)C[C@H](C)[C@H](CN(C)C)O2,0
C[C@H]1CCCCO[C@@H](CN(C)S(=O)(=O)c2cn(C)cn2)[C@@H](C)CN([C@@H](C)CO)C(=O)c2cc(NC(=O)Nc3ccc(C(F)(F)F)cc3)ccc2O1,1
C[C@]12c3[nH]c4cc(-c5ccco5)ccc4c3CCN1C(=O)[C@@H](CC(=O)NCc1ccco1)C[C@@H]2C(=O)N1CCCCC1,0
CN(C)C(=O)c1ccc(-c2ccccc2[C@H]2[C@@H](CO)N(C(=O)C3CCCC3)[C@H]2C#N)cc1,0
FC(F)(F)c1cnc(Oc2cccc3ccccc23)c(Cl)c1,1
O=C(C1CC1)N1CC2(C1)[C@H](c1ccccc1)[C@@H](CO)N2C(=O)CC1CC1,0
Cc1noc(C)c1S(=O)(=O)Nc1ccc2c(c1)CC(=O)N([C@H](C)CO)C[C@H](C)[C@@H](CN(C)C(=O)Nc1cccc3ccccc13)O2,305*
CCS(=O)(=O)N1CCN(S(=O)(=O)c2ccc(Cl)s2)CC1,0
Cc1cccc(-c2ncc(S(=O)(=O)C(C)(C)C)c(N)n2)c1,9
Cc1noc(C)c1S(=O)(=O)Nc1ccc2c(c1)C(=O)N([C@@H](C)CO)C[C@@H](C)[C@@H](CN(C)Cc1ccncc1)O2,-3
Cc1ccccc1S(=O)(=O)N1CC[C@@H]2[C@H](CO)Nc3ccc(-c4ccccc4F)cc3[C@@H]21,-1
O=C(CCN1C(=O)/C(=C/c2cccs2)SC1=S)Nc1ccc(O)cc1,11
COc1ccc(S(=O)(=O)Nc2ccc3c(c2)C(=O)N([C@H](C)CO)C[C@@H](C)[C@H](CN(C)Cc2ccncc2)OCCCC[C@@H](C)O3)cc1,4
COCC(=O)Nc1ccc2c(c1)[C@@H]1C[C@@H](CC(=O)N3CCc4ccccc4C3)O[C@@H](CO)[C@@H]1O2,0
C[C@@H]1CN([C@@H](C)CO)C(=O)c2cc(NS(=O)(=O)c3ccccc3)ccc2O[C@@H]1CN(C)S(=O)(=O)c1ccc(F)cc1,0
Cc1noc(C)c1NC(=O)Nc1ccc2c(c1)CC(=O)N([C@@H](C)CO)C[C@@H](C)[C@@H](CN(C)C(=O)Nc1ccc(F)cc1)O2,1
O=C(C1CCC1)N1CC2(C1)[C@H](c1ccccc1)[C@H](CO)N2CC1CCCC1,0
Cc1ccc(S(=O)(=O)N[C@H]2CC[C@@H](CCNC(=O)C3CC3)O[C@@H]2CO)cc1,0
O=C(CCN1C(=O)/C(=C\c2cccs2)SC1=S)Nc1ccccn1,16
COc1ccc(/C=C/C(=O)Nc2ccc(-c3nnc4n3CCCCC4)cc2)c(OC)c1,-3
O=C(c1ccccc1)N1CC2(C1)[C@@H](c1ccccc1)[C@@H](CO)N2C(=O)CC1CC1,0
